# Experimental data pooled from the literature.
# Protocols differ between the studies behind these lines.
# Target: Serine/threonine-protein kinase Nek1 (NEK1, Homo sapiens, UniProt Q96PY6)
# Sequence (Q96PY6 1-1258, as in one of the studies): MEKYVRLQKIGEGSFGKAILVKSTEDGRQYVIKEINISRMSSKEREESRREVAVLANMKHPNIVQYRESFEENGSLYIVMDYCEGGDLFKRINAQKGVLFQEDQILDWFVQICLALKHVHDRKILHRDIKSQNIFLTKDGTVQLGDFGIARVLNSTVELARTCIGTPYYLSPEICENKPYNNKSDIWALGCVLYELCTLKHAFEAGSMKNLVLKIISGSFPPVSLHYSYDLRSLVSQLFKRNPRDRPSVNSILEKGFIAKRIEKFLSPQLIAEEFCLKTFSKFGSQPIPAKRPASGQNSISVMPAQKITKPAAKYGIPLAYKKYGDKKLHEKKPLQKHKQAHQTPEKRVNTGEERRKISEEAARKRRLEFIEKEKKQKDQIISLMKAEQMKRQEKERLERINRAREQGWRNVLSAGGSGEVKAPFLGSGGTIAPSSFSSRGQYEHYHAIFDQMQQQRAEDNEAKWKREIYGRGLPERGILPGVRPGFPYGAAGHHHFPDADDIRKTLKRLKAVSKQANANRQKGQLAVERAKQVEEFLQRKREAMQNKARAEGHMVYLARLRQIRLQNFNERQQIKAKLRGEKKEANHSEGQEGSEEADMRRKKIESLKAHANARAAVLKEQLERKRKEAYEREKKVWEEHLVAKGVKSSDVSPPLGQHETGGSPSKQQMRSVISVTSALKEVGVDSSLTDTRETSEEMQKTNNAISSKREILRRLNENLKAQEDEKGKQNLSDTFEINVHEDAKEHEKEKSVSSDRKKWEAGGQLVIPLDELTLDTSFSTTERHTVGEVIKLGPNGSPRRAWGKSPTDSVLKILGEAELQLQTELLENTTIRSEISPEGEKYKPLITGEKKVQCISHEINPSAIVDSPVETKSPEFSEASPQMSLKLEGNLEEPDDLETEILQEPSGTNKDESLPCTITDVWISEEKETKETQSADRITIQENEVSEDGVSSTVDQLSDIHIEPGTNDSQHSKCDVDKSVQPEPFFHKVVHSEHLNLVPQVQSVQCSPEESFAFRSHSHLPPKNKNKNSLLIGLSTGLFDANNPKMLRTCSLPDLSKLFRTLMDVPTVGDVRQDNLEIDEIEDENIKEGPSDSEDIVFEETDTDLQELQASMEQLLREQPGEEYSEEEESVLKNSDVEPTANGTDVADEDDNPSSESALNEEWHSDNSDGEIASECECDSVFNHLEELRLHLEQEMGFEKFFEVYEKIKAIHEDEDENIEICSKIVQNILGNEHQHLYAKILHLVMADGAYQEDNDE
Structure (SMILES),test,setting,remaining binding [%]
O=C(NS(=O)(=O)c1ccc(NCC2CCOCC2)c([N+](=O)[O-])c1)c1ccc(N2CCN(Cc3ccc(C(F)(F)F)cc3-c3ccc(Cl)cc3)CC2)cc1Oc1cnc2[nH]ccc2c1,"cell-free assay, competition with immobilised ligand",1 µM,99
CN(C)c1ncc(F)c(-c2cnn3ncccc23)n1,binding,1 µM,100
CNC(=O)[C@@H]1CC[C@@H](n2c(-c3ccc4cnccc4c3)nc3ccc(C(=O)NCc4cccc(C(N)=O)c4)cc32)C1,"binding, competition with immobilised ligand",1 µM,100
Nc1ncc2c(n1)-c1c([nH]c3ccc(C#CC4CC4)cc13)CCCC2,"binding, competition with immobilised ligand",1 µM,100
Cc1cnc(Nc2ccc(C(=O)N3CCC(N4CCCC4)CC3)cc2)nc1-c1cc2ccccc2s1,"binding, competition with immobilised ligand",1 µM,18
CS(=O)(=O)NCC[C@H](NC(=O)c1cncc2c1cnn2-c1ccc(F)cc1)c1ccnc(S(C)(=O)=O)c1,"cell-free assay, competition with immobilised ligand",1 µM,45
CC1CCCN1c1nccc(-c2cnn3ncccc23)n1 (stereo not shown),binding,1 µM,100
COc1ncc2cc3ccccc3nc2c1C#N,"cell-free assay, competition with immobilised ligand",5 µM,100
N[C@H]1CCN(c2nccc(-c3cnn4ncccc34)n2)C1,binding,1 µM,97
O=C(c1ccc(Nc2ncc(Cl)c(-c3cc4ccccc4s3)n2)cc1)N1CCC(N2CCCC2)CC1,"binding, competition with immobilised ligand",1 µM,27
c1cncc(-c2cccc(Nc3nccc(NC4CCCCC4)n3)c2)c1,"binding, competition with immobilised ligand",10 µM,91
CN(CCCC(F)(F)F)c1nccc(-c2cnn3ncccc23)n1,binding,1 µM,100
O=C(N[C@H]1CCCCC/C=C\C2C[C@@]2(C(=O)O)NC(=O)[C@@H]2C[C@@H](Oc3ccncc3)CN2C1=O)OC1CCCC1 (stereo partly shown),"binding, competition with immobilised ligand",1 µM,100
C[C@H]1CCN(c2nccc(-c3cnn4ncccc34)n2)C1,binding,1 µM,100
CCC(=O)N[C@H]1CC[C@@H](C(=O)N(C)c2ccc(-c3nc4ccccc4o3)cc2)C1,"cell-free assay, competition with immobilised ligand",1 µM,100
CN(c1nccc(-c2cnn3ncccc23)n1)C1CC1,binding,1 µM,100
CN(c1ccnc(CNc2nc(Nc3ccc4c(c3)CC(=O)N4)ncc2C(F)(F)F)n1)S(C)(=O)=O,"cell-free assay, competition with immobilised ligand",1 µM,51
O=C(c1ccc(Nc2nccc(-c3cc4ccccc4s3)n2)cc1)N1CCC(N2CCCC2)CC1,"binding, competition with immobilised ligand",1 µM,31
Cn1nc(C(=O)NCc2ccc(C(=O)O)cc2)cc1-c1ccc2[nH]ccc2c1,"cell-free assay, competition with immobilised ligand",0.1 µM,100
COc1ccnn2ncc(-c3ccnc(N(C)C)n3)c12,binding,1 µM,100
O=C(NCc1ncc(C(F)(F)F)cc1Cl)c1ccc2c(c1)C1(CCS(=O)(=O)CC1)[C@H](C1CC1)N2S(=O)(=O)c1ccc(F)cc1,"cell-free assay, competition with immobilised ligand",1 µM,100
O=C(NCC1CCOCC1)c1n[nH]cc1NC(=O)c1c(F)cccc1F,"binding, competition with immobilised ligand",1 µM,100
